Reference: ChEMBL document CHEMBL1687916, “Non-nucleoside inhibitors of human adenosine kinase: synthesis, molecular modeling, and biological studies” (J Med Chem, 2011)
Active and inactive are the calls of the source. The calls are words filed in the database; no cut-off is given here.

What was measured:
Adenosine kinase = Adenosine kinase (Homo sapiens, UniProt P55263); test: Inhibition of human adenosine kinase; settings: read-out: IC50
HeLa S3 [1] = test: Inhibition of DNA syntheses in human HeLaS3 cells assessed as [3H]thymidine incorporation at 10 uM after 40 mins by scintillation counter; type: functional, cell-based
Summary of the method: (§1)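 HeLaS-3 cells grown in DMEM with fetal calf serum, trypsinized, and resuspended at 10^6 cells/mL in serum-free DMEM at 37 C with 0, 10 or 50 μM compound plus 5 μCi [3H]thymidine (25 Ci/mmol) or [3H]uridine (22 Ci/mmol). Samples at 0-40 min were spotted on GF/C filters, washed in 5% TCA and ethanol, and acid-precipitable radioactivity counted. Mean of three determinations.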

HeLa S3 [2] = test: Inhibition of DNA syntheses in human HeLaS3 cells assessed as [3H]thymidine incorporation at 50 uM after 40 mins by scintillation counter; type: functional, cell-based; summary of the method: as §1
HeLa S3 [3] = test: Inhibition of RNA syntheses in human HeLaS3 cells assessed as inhibition of [3H]uridine incorporation after 40 mins by scintillation counter; type: functional, cell-based; summary of the method: as §1
[4] = Cellular permeability in human HeLaS3 cells assessed as level of [3H]AMP produced at 2.5 to 25 uM by scintillation counter; type: ADME, cell-based; settings: hela s3, 25 µM
Summary of the method: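 HeLaS-3 cells grown in DMEM with fetal calf serum at 37 C, trypsinized, then resuspended at 10^6 cells/mL in serum-free DMEM with compound and 3 μCi [3H]Ado (25 Ci/mmol) at 37 C. Samples taken at 0, 10, 20, 30 and 40 min were spotted on DE-81 filters and washed. [3H]AMP was measured by scintillation counting. Mean of three determinations.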

K562 [5] = test: Growth inhibition of human K562 cells after 7 days by Burker cell counter; type: functional; settings: K562, 168 h
Summary of the method: (§2)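 K562 cells in RPMI 1640 with 10% fetal calf serum, seeded at 5000 cells/mL and held 15 h at 37 C in 5% CO2. Serial compound dilutions were added and cells incubated 7 days. Aliquots were mixed with 0.5% trypan blue; unstained and blue cells were counted on a Bürker chamber. Triplicate points, each count averaged from four determinations.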

K562 [6] = test: Cytotoxicity against human K562 cells assessed as dead cells after 7 days by Burker cell counter; type: functional, cell-based; summary of the method: as §2
HeLa S3 [7] = test: Cytostatic activity against human HeLaS3 cells at 40 uM after 24 to 48 hrs compound added for every 24 hrs; type: functional, cell-based
Summary of the method: (§3)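 Cells (8 × 10^4) grown at 37 C in DMEM with 10% fetal calf serum, 5 mM L-glutamine and 50 μg/mL gentamycin, with or without 40 μM compound for 3 days. Medium and compound were replaced daily. Cultures were counted every day after trypsinization.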

Homo sapiens = organism: Homo sapiens; test: Cytostatic activity against human Cen3tel cells at 40 uM after 24 to 48 hrs compound added for every 24 hrs; type: functional, cell-based; summary of the method: as §3
[8] = Metabolic stability of the compound in human HeLaS3 cell crude extract assessed as compound degradation measured upto 20 hrs pretreated at 40 uM for 3 days; type: ADME, cell-based; settings: hela s3, 20 h
Summary of the method: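 HeLaS-3 cells cultured 3 days with 40 μM compound added fresh every 24 h; crude extract prepared by hypotonic Hepes buffer lysis, dounce homogenization and 10000g spin. Compound (1 mM) was incubated in extract at 37 C for 0, 1, 5 and 20 h, then lyophilized and extracted twice with cold MeOH. Remaining compound was quantified by reverse-phase HPLC.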

HL-60 [9] = test: Cytotoxicity against human HL60 cells after 72 hrs; type: functional, cell-based; settings: HL-60, 72 h
Summary of the method: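 HL-60 cells (40 000/well) in RPMI-1640 with 10% FBS and penicillin/streptomycin, seeded for 24 h, then exposed to vehicle (0.1% DMSO) or a concentration range for 72 h. AlamarBlue (10% v/v) was added for 4.5 h at 37 C and fluorescence read at ex 544/em 590 nm. Viability is relative to vehicle control; IC50 from dose-response curves; three independent experiments.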

HL-60 [10] = test: Induction of apoptosis in human HL60 cells assessed as DNA content at 50 uM after 24 hrs by flow cytometry relative to vehicle-treated control; type: functional
Summary of the method: (§4)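 HL-60 cells treated with vehicle (0.1% DMSO) or 25-100 μM compound for 24, 48 or 72 h, harvested by centrifugation, PI-stained for 30 min at 37 C in the dark, and analysed by flow cytometry (10 000 gated events). Cells with under 2N DNA content were scored apoptotic. Three independent experiments.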

HL-60 [11] = test: Induction of apoptosis in human HL60 cells assessed as DNA content at 100 uM after 24 hrs by flow cytometry relative to vehicle-treated; type: functional; summary of the method: as §4
HL-60 [12] = test: Induction of apoptosis in human HL60 cells assessed as DNA content at 100 uM after 48 hrs by flow cytometry relative to vehicle-treated; type: functional; summary of the method: as §4
[13] = molecular target: T1, Adenosine deaminase (Bos taurus) (UniProt P56658); test: Inhibition of bovine ADA at 100 uM by spectrophotometric analysis
T1 sequence (whole entry): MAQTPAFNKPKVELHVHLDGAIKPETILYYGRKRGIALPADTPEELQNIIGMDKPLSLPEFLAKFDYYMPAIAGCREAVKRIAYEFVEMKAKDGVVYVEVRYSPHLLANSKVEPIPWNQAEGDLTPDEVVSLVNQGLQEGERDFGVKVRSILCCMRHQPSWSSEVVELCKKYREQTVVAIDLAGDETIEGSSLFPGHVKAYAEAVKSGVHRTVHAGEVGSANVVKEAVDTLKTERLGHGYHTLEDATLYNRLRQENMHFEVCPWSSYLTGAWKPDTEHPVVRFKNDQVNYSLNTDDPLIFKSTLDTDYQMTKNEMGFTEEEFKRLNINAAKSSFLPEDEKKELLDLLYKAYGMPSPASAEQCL
Summary of the method: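 Adenosine deaminase assayed at 30 C with 50 μM Ado, 50 mM potassium phosphate pH 7.2 and 0.3 nM enzyme. Deamination was followed as A262 change over 2 min. Compound tested at 100 μM, with DMSO at most 4% final and a substrate-free blank. Percent inhibition from two determinations in triplicate.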

NIH3T3 = test: Cytotoxicity against mouse 3T3 cells by phenyltetrazolium bromide assay; type: functional, cell-based
Summary of the method: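 Murine 3T3 fibroblasts; proliferation measured by MTT assay, with IC50 reported. Each value is the mean of three determinations; Student's t test, p < 0.05.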

HeLa S3 (Homo sapiens) [14] = test: Growth inhibition of human HeLaS-3 cells pretreated for 2 days measured after 24 hrs of compound wash out by Burker cell counter
HeLa S3 (Homo sapiens) [15] = test: Growth inhibition of human HeLaS-3 cells pretreated for 2 days measured after 2 days of compound wash out by Burker cell counter

Adenosine kinase, sequence (P55263 whole entry): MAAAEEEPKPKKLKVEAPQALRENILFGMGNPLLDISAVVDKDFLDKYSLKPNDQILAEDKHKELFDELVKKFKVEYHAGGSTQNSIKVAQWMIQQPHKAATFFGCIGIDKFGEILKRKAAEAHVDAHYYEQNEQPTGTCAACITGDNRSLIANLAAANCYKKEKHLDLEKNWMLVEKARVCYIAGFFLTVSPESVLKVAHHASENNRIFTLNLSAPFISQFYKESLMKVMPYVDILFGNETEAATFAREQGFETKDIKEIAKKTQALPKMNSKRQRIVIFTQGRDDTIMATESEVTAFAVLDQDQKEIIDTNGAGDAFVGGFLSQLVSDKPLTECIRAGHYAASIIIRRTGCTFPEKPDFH

- IC50 (Adenosine kinase): 1.2 µM
- Drug uptake [4]: Active
- Stability [8]: Stable
- inhibition [13]: 15%
Compound: CCC1(c2ccc(CSc3ccccc3)cc2)Oc2ccccc2-n2cccc2C1=O (racemic)
- Activity (HeLa S3 [1]): inactive
- Activity (HeLa S3 [2]): inactive
- IC50 (HeLa S3 [3]): 50 µM
- GI50 (K562 [5]): 1 µM
- Activity (K562 [6]): Not toxic
- Activity (HeLa S3 [7]): inactive
- Activity (Homo sapiens): inactive
- IC50 (HL-60 [9]): 34.2 µM
- Activity (HL-60 [10]): 44%
- Activity (HL-60 [11]): 70%
- Activity (HL-60 [12]): 90%
- IC50 (NIH3T3): 118 µM
- growth inhibition (GI) (HeLa S3 (Homo sapiens) [14]): Active
- growth inhibition (GI) (HeLa S3 (Homo sapiens) [15]): inactive
